ChEMBL document CHEMBL1135883, “A comprehensive study of the active site residues of DT-diaphorase: rational design of benzimidazolediones as DT-diaphorase substrates” (J Med Chem, 2002)

Key:
[1] = biological target: NAD(P)H dehydrogenase [quinone] 1 (Homo sapiens) (UniProt P15559); experiment: Evaluated for the kinetic parameter (Kcat) using recombinant DT-Diaphorase, value calculated from Lineweaver-Burke plot
In short: (§1)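 Recombinant human DT-diaphorase (1.4 × 10^-9 M final) with NADH (0.3 mM final) and quinone substrate (1.3 × 10^-6 to 6.7 × 10^-5 M final; 4.0 mM DMSO stock) in 0.05 M Tris pH 7.4. Anaerobic Thunberg cuvettes, argon-purged 20 min, 30 °C. Initial rates from 336 nm absorbance over 10 min. Δε from absorbance before and after complete reduction. kcat and Km from Lineweaver–Burke plot.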

[2] = biological target: NAD(P)H dehydrogenase [quinone] 1 (Homo sapiens) (UniProt P15559); experiment: Ratio Kcat/Km provides the apparent second-order rate constant of the enzymatic transformation of DT-Diaphorase; in short: as §1
[3] = biological target: NAD(P)H dehydrogenase [quinone] 1 (Homo sapiens) (UniProt P15559); experiment: The ratio Kcat/Km provides the apparent second-order rate constant of the enzymatic transformation DT-Diaphorase; in short: as §1

Chain of NAD(P)H dehydrogenase [quinone] 1 (Homo sapiens) (P15559 whole entry): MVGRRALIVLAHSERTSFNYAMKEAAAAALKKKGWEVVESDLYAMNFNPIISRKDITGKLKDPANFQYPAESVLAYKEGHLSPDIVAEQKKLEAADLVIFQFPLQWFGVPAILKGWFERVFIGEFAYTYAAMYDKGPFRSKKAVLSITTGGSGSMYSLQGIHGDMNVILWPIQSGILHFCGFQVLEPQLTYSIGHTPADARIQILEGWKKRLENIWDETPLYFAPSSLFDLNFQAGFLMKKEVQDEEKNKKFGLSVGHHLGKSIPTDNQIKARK

SMILES | k cat [1] [s⁻¹] | k cat/Km [2] [M⁻¹ s⁻¹] | k cat/Km [3] [M⁻¹ s⁻¹]
CC1=C(N2CC2)C(=O)c2nc3n(c2C1=O)CCC[C@H]3N | 4.92 | 106000 | –
CC1=C(N2CC2)C(=O)c2nc3n(c2C1=O)CC[C@H]3N | 3.26 | 640000 | –
CC1=C(N2CC2)C(=O)c2nc3n(c2C1=O)CC[C@@H]3N | 2.64 | 1.39e+06 | –
CC1=C(N2CC2)C(=O)c2nc3n(c2C1=O)CCC[C@@H]3N | 2.97 | – | 188000
CC1=C(N2CC2)C(=O)c2nc3n(c2C1=O)CC[C@H]3NC(=O)N(C)C | 9.56 | 2.13e+06 | –
COCC(=O)O[C@@H]1CCn2c1nc1c2C(=O)C(C)=C(NC(C)=O)C1=O | 4.84 | – | 40000
CC1=C(N2CC2)C(=O)c2nc3n(c2C1=O)CC[C@@H]3NC(=O)N(C)C | 3.96 | 940000 | –
O=C1c2nc3n(c2C(=O)c2c1nc1n2CCCC1)CCCC3 | 3.74 | 1.45e+06 | –
CC(=O)N[C@H]1CCn2c1nc1c2C(=O)C(C)=C(N2CC2)C1=O | 1.87 | 520000 | –
CC1=C(N2CC2)C(=O)c2nc3n(c2C1=O)CC[C@@H]3NC(N)=O | 2.4 | – | 1.2e+06
O=C1c2nc3n(c2C(=O)c2c1nc1n2CCC1)CCC3 | 3.81 | – | 118000
CC1=C(N2CC2)C(=O)c2nc3n(c2C1=O)CC[C@H]3NC(N)=O | 2.7 | 890000 | –
CC(=O)NC1=C(C)C(=O)c2c(nc3n2CC[C@@H]3OC(C)=O)C1=O | 3.85 | 472000 | –
CC(=O)N[C@@H]1CCn2c1nc1c2C(=O)C(C)=C(N2CC2)C1=O | 1.47 | – | 920000
COCC(=O)O[C@H]1CCn2c1nc1c2C(=O)C(C)=C(NC(C)=O)C1=O | 1.74 | 69000 | –
CC(=O)NC1=C(C)C(=O)c2c(nc3n2CC[C@H]3OC(C)=O)C1=O | 3.81 | 154000 | –
